Experimental data of several laboratories.
Effect on: binding
CDK4 with cyclin D3: Cyclin-dependent kinase 4, with cyclin D3 (CDK4, Homo sapiens, UniProt P11802)
CDK4 with cyclin D1: Cyclin-dependent kinase 4, with cyclin D1 (CDK4, Homo sapiens, UniProt P11802)
CDK4: Cyclin-dependent kinase 4 (CDK4, Homo sapiens, UniProt P11802)

For CNS(=O)(=O)c1ccc(Nc2ncc(C(F)(F)F)c(N3CCC[C@](C)(O)C3)n2)c(C)c1, the remaining binding was 33% (CDK4 with cyclin D3; competition with immobilised ligand; 1 µM).
Cc1ccc(NC(=O)c2ccnc(C(F)(F)F)c2)cc1-c1cc(OCCO)nc(N2CCOCC2)c1 gave a remaining binding of 97% (CDK4 with cyclin D1; 1 µM).
CCCCC(=O)Nc1ccc(-c2ccc3ncn(CCC)c(=O)c3c2)cn1 has a remaining binding of 95% (CDK4 with cyclin D3; competition with immobilised ligand; 0.5 µM).
With CN1CCN(C(=O)c2ccc(NC(=O)Nc3ccc(N(C)c4ccnc(Nc5ccc(CS(C)(=O)=O)cc5)n4)cc3)cc2)CC1 the remaining binding was 77% (CDK4 with cyclin D1; 1 µM).
C1=C/COCc2cc(ccc2OCCN2CCCC2)Nc2nccc(n2)-c2cccc(c2)COC/1 gave a remaining binding of 99% (CDK4; 0.1 µM).
C[C@]1(O)CCCN(c2nc(Nc3ccc(S(=O)(=O)N[C@H]4CC[C@H](CN5CCN(c6ccc(C7CCC(=O)NC7=O)cc6F)CC5)CC4)cc3F)ncc2C(F)(F)F)C1 (stereo partly drawn) gave a remaining binding of 97% (CDK4; competition with immobilised ligand; 1 µM).
The remaining binding of COc1ccc2oc(-c3ccc4nc(N)oc4c3)c/c(=N\c3ccccc3NC(=O)CCN)c2c1 is reported as 93% (CDK4 with cyclin D3; 1 µM).
With Cc1cc(S(=O)(=O)N[C@H]2CC[C@H](CN3CCN(c4ccc(C5CCC(=O)NC5=O)cc4F)CC3)CC2)ccc1Nc1ncc(C(F)(F)F)c(N2CCC[C@](C)(O)C2)n1 (stereo partly drawn) the remaining binding was 52% (CDK4 with cyclin D3; competition with immobilised ligand; 1 µM).
The remaining binding of COc1ccc2[nH]c3c4[nH]c5ccc(OC)cc5c4c4c(c3c2c1)C(=O)NC4=O is reported as 100% (CDK4; 1 µM).
